# Experimental data pooled from the literature.
# Lines come from different studies, so protocols differ.
# Sample: plasma
SMILES,system,conditions,half-life [h]
CO[C@H]1CC[C@H](N2C(=O)CNc3ncc(-c4ccc(C(C)(C)O)nc4)nc32)CC1,human,"oral, 15 mg, patients",3.35
C[C@@H](c1ccc2nccn2c1)n1nnc2ncc(-c3cnn(C)c3)nc21,human,"oral, 600 mg",7.1
CS(=O)(=O)n1cc2c(n1)CN([C@H]1CO[C@H](c3cc(F)ccc3F)[C@@H](N)C1)C2,male human,"oral, 10 mg, single dose, fasted",49.9
CO[C@H]1/C=C\C=C(/C)C(=O)NC2=CC(=O)C(NCCN(C)C)=C(C[C@@H](C)C[C@H](OC)[C@H](O)[C@@H](C)/C=C(\C)[C@@H]1OC(N)=O)C2=O,human,"intravenous, 27 mg/m², patients, infusion",22.5
COc1ccc(-n2nc(C(N)=O)c3c2C(=O)N(c2ccc(N4CCCCC4=O)cc2)CC3)cc1,human,"oral, 20 mg, single dose, healthy volunteers",~13
COc1cc(C(=O)NC2CCN(C)CC2)c(F)cc1Nc1ncc(C(F)(F)F)c(Oc2cccc3c2C(=O)N(C)C3)n1,human,"oral, 200 mg, multiple doses, once daily, patients",20.4
Cc1cc(Nc2ncc(Cl)c(Nc3ccccc3S(=O)(=O)C(C)C)n2)c2c(c1C1CCN(C)CC1)C[C@@H](C)O2,human,"oral, 160 mg, single dose, fed",34.7
COc1ccc([C@@H]2CN(C(=O)[C@@H](O)CO)C[C@@]2(C)[C@@H](C)O)cc1OC1CN(c2ccc(C)cn2)C1,human,"oral, 10 mg, single dose, healthy volunteers",12.6
Cc1nc(-c2cn3c(n2)-c2ccc(-c4cnn(C(C)(C)C(N)=O)c4)cc2OCC3)n(C(C)C)n1,human,"oral, 6 mg, patients",22.4
CC(C)(O)c1cc(Nc2cc(Oc3cn(C4CC4)nc3C3CCOCC3)ccn2)ccn1,human,"oral, patients",6.7
CO[C@@H]1[C@H](OC(=O)N2CC(CCN3CCOCC3)C2)CC[C@]2(CO2)[C@H]1[C@@]1(C)O[C@@H]1CC=C(C)C,human,"subcutaneous, 0.2 mg, single dose, healthy volunteers",0.49
OC[C@H]1O[C@@H](c2ccc(Cl)c(Cc3ccc(O[C@H]4CCOC4)cc3)c2)[C@H](O)[C@@H](O)[C@@H]1O,male human,"oral, 25 mg, multiple doses, once daily, steady state",8.44
O=C(Nc1c(Cl)cncc1Cl)c1ccc(OC(F)F)c(OCC2CC2)c1,human,"oral, 0.375 mg, single dose",19.7
COCCOc1cnc2ccn([C@H](C)c3nnc4c(F)cc(-c5cnn(C)c5)cn34)c(=O)c2c1,human,"oral, 50 mg, multiple doses, once daily, patients",15.3
CC(C)(O)c1ccccc1-c1ccc2[nH]c(/C=C/c3ccc(C(F)(F)F)cc3)nc2c1,male human,"oral, 2 mg, single dose, fasted, healthy volunteers",47.8
CC(C)(C)N/[N+]([O-])=N/OC1CCN(c2ccc(C#N)cn2)CC1,male human,"oral, single dose, healthy volunteers",46 to 78
Nc1cc(C(F)(F)F)c(-c2cc(N3CCOCC3)nc(N3CCOCC3)n2)cn1,human,"oral, 25 mg/day, patients",36.8
O=C(/C=C/c1cccc(S(=O)(=O)Nc2ccccc2)c1)NO,human,"intravenous, 2000 mg/m², patients",1.42
c1cnc2ccc(Nc3nc(NC4CC4)c4nc[nH]c4n3)cc2c1,human,"oral, 400 mg/m², patients",3.6
CS(=O)(=O)CCC#N,human,"oral, 100 mg, multiple doses, once daily",16
CC(C)[C@](O)(c1ccc2cc(OC(F)F)c(OC(F)F)cc2c1)c1c[nH]nn1,female human,"oral, 600 mg, single dose",8.4
NS(=O)(=O)NCCNc1nonc1C(=NO)Nc1ccc(F)c(Br)c1,human,"oral, 700 mg, multiple doses, twice daily, steady state, patients",3
C#C[C@]1(COP(=O)(O)OP(=O)(O)OP(=O)(O)O)O[C@@H](n2cnc3c(N)nc(F)nc32)C[C@@H]1O,human,"oral, 15 mg, single dose",161
CCOc1cc([C@@H](CS(C)(=O)=O)N2C(=O)c3cccc(NC(C)=O)c3C2=O)ccc1OC,male human,"oral, 20 mg, single dose, healthy volunteers",7.6
Cn1cc(-c2ccc(S(=O)(=O)[C@@H]3C[C@@H](C(=O)NC4(C#N)CC4)N(C(=O)C4(C(F)(F)F)CC4)C3)c(C(F)(F)F)c2)cn1,human,"oral, 1 mg, single dose, fasted, healthy volunteers",5.47
CC(C)(Sc1ccncc1-c1ccc(C#N)c2ccccc12)C(=O)O,male human,"oral, 5 mg, single dose, fasted, healthy volunteers",14.2
CC(C)n1cc(C#N)c2cc(-n3cc(C(=O)O)cn3)ccc21,human,"oral, 50 mg, single dose, fasted, healthy volunteers",7.1
C[C@@H](Nc1cc(F)cc(F)c1)c1cc(C(=O)N(C)C)cc2c(=O)cc(N3CCOCC3)oc12,human,"oral, 60 mg, patients",5.2
CC(C)(C)OC[C@@H]1C(=O)NCCN1C(=O)C[C@H](N)Cc1cc(F)c(F)cc1F,male human,"oral, 5 mg, multiple doses, steady state, healthy volunteers",24.7
CCNCCCNC/C=C\CNCCCNCC,human,"intravenous, 50 mg, patients, infusion",0.18
